The source made the active and inactive calls. The rule behind the calls is not given here.
What was measured:
[1] = target: Dual specificity tyrosine-phosphorylation-regulated kinase 3 (Homo sapiens) (UniProt O43781); assay: Inhibition of DYRK3 (unknown origin) at 1 uM by FRET method
Method in brief: (§1)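 SelectScreen panel of 58 kinases, each tested at a single 1 µM compound concentration. Read-out was Z′-LYTE FRET of labeled peptide phosphorylation, run by the vendor's protocols, reported as percent inhibition.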

[2] = target: Cyclin-dependent kinase 1/cyclin B1 (Homo sapiens) (UniProt P06493+P14635); assay: Inhibition of CDK1/cyclinB (unknown origin) at 1 uM by FRET method; type: protein-complex assay; method in brief: as §1
[3] = Volume of distribution at steady state in […] rat at 0.4 or 1 mg/kg, iv and 1 or 5 mg/kg, po; type: ADME, organism-based; details: in vivo, read-out: Vdss
Method in brief: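 Rat PK: iv dosing at 0.4 or 1 mg/kg as a 60% PEG solution, po dosing at 1 or 5 mg/kg as an aqueous suspension with 1% methylcellulose.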

[4] = target: Macrophage colony-stimulating factor 1 receptor (Homo sapiens, UniProt P07333); assay: Inhibition of CSF1R (unknown origin) at 1 uM by FRET method; method in brief: as §1
[5] = target: T1, Mitogen-activated protein kinase kinase kinase 12 (Homo sapiens) (UniProt Q12852); assay: Inhibition of Flag DLK (unknown origin) transfected in HEK293 cells assessed as reduction of phosphorylation of MKK4 at 0.1 to 10 uM incubated for 5 hrs measured by Western blot analysis; type: cell-based
T1 sequence (whole entry): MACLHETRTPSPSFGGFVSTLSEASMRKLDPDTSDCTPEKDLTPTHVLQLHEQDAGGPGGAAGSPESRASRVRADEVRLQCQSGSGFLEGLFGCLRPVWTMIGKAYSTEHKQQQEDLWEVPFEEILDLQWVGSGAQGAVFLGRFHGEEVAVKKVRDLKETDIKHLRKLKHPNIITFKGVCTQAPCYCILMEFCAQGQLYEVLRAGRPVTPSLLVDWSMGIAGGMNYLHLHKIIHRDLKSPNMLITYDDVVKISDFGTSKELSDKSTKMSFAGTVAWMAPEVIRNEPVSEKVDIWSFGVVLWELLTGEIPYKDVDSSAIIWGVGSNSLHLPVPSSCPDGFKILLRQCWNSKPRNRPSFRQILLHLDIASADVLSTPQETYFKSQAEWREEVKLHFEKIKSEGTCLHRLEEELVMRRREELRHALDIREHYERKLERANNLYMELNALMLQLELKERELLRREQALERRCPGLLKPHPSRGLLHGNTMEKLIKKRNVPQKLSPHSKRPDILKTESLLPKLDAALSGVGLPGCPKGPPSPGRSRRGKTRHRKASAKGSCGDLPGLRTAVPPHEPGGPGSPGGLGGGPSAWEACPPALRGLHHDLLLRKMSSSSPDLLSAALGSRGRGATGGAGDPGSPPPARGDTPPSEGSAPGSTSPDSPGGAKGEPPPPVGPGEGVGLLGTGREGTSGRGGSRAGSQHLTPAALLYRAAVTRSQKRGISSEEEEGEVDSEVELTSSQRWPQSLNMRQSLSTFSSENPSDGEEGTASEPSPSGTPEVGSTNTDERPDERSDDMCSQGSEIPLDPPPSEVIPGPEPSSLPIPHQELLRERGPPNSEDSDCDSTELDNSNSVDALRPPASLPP
Method in brief: (§2)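 HEK293 cells were transfected with Flag-tagged DLK, with kinase-dead DLK K152A as comparator, 24 h before compound addition. Cells were then exposed to compound for 5 h. Phospho-MKK4, phospho-MKK7, phospho-JNK and phospho-c-Jun were probed.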

[6] = AUC (0 to 6 h) in mouse at 50 mg/kg, po; type: ADME, organism-based; design: dose 50 mg/kg, time < 6 hr, route oral; details: in vivo
Method in brief: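 C57/Bl6 mice were given a single 50 mg/kg oral dose as an MCT suspension. Plasma was sampled over 0–6 h for Cmax, Tmax and AUC0–6h.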

[7] = target: Proto-oncogene tyrosine-protein kinase receptor Ret (Homo sapiens) (UniProt P07949); assay: Inhibition of Ret (unknown origin) at 1 uM by FRET method
Proto-oncogene tyrosine-protein kinase receptor Ret (Homo sapiens), sequence (P07949 whole entry): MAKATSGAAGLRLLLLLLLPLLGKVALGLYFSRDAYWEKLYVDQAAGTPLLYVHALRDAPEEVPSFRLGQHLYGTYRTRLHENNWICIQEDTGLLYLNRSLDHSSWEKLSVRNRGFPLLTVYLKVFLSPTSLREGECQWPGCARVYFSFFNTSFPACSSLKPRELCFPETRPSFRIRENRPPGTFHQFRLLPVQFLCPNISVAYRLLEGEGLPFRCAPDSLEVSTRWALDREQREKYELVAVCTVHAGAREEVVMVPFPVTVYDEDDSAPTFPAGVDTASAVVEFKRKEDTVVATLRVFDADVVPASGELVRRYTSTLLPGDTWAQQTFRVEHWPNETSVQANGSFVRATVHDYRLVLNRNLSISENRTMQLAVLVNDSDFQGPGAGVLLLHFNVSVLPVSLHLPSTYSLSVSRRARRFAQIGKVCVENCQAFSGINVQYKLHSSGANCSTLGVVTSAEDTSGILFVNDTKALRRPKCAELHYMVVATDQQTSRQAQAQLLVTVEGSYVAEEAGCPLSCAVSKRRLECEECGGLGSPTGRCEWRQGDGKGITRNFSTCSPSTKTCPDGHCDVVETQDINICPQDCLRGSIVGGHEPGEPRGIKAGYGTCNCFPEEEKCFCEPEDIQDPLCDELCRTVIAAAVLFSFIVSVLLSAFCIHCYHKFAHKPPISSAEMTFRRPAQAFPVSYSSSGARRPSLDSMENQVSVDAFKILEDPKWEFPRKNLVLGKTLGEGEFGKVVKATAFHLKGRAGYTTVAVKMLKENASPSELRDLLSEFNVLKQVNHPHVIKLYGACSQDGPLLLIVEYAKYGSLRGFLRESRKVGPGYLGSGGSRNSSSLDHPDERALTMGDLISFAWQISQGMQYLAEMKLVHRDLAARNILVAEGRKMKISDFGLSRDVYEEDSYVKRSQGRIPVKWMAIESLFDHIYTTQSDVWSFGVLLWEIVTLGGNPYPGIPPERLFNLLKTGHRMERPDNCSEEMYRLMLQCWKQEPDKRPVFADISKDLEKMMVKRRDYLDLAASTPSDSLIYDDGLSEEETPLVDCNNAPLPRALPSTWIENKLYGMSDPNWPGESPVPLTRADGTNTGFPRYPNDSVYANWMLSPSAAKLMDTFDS
Method in brief: (§3)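 Single-point screen at 1 uM against a panel of 58 representative kinases. Readout was labeled-peptide phosphorylation by FRET (Z′-LYTE), using the vendor's protocols.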

[8] = Half life in […] rat at 0.4 or 1 mg/kg, iv and 1 or 5 mg/kg, po; type: ADME, organism-based; details: in vivo
Method in brief: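 Rat PK used iv dosing at 0.4 or 1 mg/kg in 60% PEG solution and po dosing at 1 or 5 mg/kg as an aqueous 1% methylcellulose suspension. Free clearance is CL/fu, where fu is the fraction unbound in plasma.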

[9] = target: Platelet-derived growth factor receptor beta (Homo sapiens) (UniProt P09619); assay: Inhibition of PDGFRbeta (unknown origin) at 1 uM by FRET method; method in brief: as §3
[10] = target: Receptor tyrosine-protein kinase erbB-2 (Homo sapiens) (UniProt P04626); assay: Inhibition of ErbB2 (unknown origin) at 1 uM by FRET method; method in brief: as §1
Receptor tyrosine-protein kinase erbB-2 (Homo sapiens), sequence (P04626 whole entry): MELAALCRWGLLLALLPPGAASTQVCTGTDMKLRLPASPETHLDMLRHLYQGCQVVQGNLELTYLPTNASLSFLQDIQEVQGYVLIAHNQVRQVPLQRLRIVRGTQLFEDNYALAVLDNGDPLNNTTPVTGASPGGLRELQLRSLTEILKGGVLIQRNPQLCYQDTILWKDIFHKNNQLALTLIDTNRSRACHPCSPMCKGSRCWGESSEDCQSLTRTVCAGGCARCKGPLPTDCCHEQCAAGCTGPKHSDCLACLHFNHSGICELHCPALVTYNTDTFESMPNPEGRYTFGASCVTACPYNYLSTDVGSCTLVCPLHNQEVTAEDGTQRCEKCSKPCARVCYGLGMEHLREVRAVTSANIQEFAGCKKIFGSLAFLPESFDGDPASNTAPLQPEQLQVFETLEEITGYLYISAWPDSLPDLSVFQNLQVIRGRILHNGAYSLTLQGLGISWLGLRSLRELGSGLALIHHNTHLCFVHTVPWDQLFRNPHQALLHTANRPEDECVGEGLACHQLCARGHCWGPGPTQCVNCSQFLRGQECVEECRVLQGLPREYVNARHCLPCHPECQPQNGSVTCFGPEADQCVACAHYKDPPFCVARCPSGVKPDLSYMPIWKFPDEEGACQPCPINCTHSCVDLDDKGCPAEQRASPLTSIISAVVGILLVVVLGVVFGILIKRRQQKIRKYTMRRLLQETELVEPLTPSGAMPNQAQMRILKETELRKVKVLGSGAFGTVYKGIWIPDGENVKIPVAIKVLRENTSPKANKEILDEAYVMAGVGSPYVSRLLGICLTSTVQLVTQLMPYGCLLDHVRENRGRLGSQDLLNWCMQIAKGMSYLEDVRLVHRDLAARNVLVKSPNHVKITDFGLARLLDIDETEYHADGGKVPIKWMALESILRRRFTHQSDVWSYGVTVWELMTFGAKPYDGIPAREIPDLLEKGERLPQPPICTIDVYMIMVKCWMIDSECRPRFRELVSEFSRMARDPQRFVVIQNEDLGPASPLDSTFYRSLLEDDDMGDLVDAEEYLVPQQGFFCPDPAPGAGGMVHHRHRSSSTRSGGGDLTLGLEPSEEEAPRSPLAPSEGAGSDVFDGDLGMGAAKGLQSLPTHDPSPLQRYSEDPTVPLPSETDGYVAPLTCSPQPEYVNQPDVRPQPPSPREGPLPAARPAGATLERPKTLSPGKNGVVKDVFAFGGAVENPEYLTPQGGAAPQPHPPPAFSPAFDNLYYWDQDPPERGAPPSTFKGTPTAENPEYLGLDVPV

[11] = target: Activin receptor type-1B (Homo sapiens) (UniProt P36896); assay: Inhibition of ACVR1B (unknown origin) at 1 uM by FRET method; method in brief: as §1
Activin receptor type-1B (Homo sapiens), sequence (P36896 whole entry): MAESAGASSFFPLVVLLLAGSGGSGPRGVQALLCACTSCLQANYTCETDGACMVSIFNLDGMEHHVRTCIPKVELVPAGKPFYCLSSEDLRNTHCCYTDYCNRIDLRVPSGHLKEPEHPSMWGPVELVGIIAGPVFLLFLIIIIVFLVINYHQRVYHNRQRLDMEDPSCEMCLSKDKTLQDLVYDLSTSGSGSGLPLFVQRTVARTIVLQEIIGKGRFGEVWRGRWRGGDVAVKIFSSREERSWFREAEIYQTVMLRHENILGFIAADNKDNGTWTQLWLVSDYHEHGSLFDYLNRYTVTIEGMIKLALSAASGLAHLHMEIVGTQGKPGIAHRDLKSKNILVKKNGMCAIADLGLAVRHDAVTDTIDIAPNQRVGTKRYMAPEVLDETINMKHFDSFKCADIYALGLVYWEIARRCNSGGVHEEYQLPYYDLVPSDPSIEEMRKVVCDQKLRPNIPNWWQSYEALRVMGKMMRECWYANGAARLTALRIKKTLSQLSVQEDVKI

[12] = target: T1, Mitogen-activated protein kinase kinase kinase 12 (Homo sapiens); assay: Inhibition of Flag DLK (unknown origin) transfected in HEK293 cells assessed as reduction of phosphorylation of c-Jun at 0.1 to 10 uM incubated for 5 hrs measured by Western blot analysis; type: cell-based; method in brief: as §2
[13] = target: 5'-AMP-activated protein kinase catalytic subunit alpha-1 (Homo sapiens) (UniProt Q13131); assay: Inhibition of PRKAA1 (unknown origin) at 1 uM by FRET method; method in brief: as §3
5'-AMP-activated protein kinase catalytic subunit alpha-1 (Homo sapiens), sequence (Q13131 whole entry, looked up): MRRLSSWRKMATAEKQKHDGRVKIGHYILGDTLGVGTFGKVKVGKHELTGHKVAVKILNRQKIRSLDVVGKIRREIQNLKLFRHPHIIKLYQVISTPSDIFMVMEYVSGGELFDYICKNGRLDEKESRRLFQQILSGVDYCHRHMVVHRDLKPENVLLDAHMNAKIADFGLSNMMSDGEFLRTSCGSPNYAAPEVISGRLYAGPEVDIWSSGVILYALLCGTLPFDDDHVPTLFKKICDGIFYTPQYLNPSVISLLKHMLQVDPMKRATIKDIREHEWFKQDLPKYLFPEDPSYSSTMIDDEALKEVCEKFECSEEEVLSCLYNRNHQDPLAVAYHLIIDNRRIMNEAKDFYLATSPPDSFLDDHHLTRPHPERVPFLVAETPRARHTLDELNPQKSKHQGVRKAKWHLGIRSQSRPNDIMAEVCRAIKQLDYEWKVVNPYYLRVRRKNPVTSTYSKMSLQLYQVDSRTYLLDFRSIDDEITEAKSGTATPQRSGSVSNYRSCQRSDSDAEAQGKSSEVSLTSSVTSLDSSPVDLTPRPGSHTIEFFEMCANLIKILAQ

[14] = target: c-Jun N-terminal kinase, JNK (Homo sapiens) (UniProt P45983+P53779+P45984); assay: Inhibition of Myc CA-JNK (unknown origin) transfected in HEK293 cells assessed as reduction of phosphorylation of c-Jun at 10 uM incubated for 5 hrs measured by Western blot analysis; type: cell-based
Method in brief: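 HEK293 cells were transfected with constitutively active JNK 24 h before compound treatment. Cells were then exposed to compound for 5 h.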

[15] = Neuroprotective activity in Wistar rat DRG neuronal cells by neurodegeration assay; type: functional, cell-based
[16] = target: Mitogen-activated protein kinase kinase kinase 8 (Homo sapiens) (UniProt P41279); assay: Inhibition of Cot (unknown origin) at 1 uM by FRET method; method in brief: as §1
[17] = target: T1, Mitogen-activated protein kinase kinase kinase 12 (Homo sapiens); assay: Inhibition of Flag DLK (unknown origin) transfected in HEK293 cells assessed as reduction of phosphorylation of JNK at 0.1 to 10 uM incubated for 5 hrs measured by Western blot analysis; type: cell-based; method in brief: as §2
human MDR1 = assay: Permeability across apical to basolateral side in MDCK cells transfected with human MDR1 at 5 uM by LC-MS/MS analysis; details: dog
[18] = target: Mitogen-activated protein kinase kinase kinase 10 (Homo sapiens, UniProt Q02779); assay: Inhibition of MLK2 (unknown origin) by FRET method
Mitogen-activated protein kinase kinase kinase 10, sequence (Q02779 whole entry): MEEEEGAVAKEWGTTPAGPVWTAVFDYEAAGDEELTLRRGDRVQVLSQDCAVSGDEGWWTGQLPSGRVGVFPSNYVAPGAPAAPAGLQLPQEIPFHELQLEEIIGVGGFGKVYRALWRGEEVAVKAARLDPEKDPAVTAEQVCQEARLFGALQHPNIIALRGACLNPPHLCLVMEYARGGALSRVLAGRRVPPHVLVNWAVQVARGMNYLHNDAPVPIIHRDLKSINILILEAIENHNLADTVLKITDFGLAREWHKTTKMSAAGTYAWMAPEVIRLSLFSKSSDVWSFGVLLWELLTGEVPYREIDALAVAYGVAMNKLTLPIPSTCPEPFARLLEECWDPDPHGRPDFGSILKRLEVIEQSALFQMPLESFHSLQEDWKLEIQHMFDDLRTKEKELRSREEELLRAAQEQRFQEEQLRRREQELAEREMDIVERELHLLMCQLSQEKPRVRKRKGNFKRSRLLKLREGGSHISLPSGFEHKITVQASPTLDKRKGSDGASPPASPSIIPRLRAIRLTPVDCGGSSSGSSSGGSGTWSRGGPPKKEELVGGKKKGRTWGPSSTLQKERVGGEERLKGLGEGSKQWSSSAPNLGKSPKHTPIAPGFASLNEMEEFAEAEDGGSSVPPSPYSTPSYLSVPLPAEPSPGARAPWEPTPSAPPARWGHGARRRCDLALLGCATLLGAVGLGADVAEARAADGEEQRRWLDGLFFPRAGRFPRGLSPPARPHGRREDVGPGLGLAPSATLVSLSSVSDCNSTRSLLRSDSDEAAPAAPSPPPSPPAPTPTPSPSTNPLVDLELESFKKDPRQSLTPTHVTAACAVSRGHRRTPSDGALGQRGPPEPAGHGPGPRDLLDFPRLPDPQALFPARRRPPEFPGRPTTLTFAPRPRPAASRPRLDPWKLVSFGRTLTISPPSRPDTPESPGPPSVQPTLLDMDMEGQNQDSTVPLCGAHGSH
Method in brief: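 Biochemical IC50 determination from a 10-point dose-response in an enzymatic Z′-LYTE assay. Labeled-peptide phosphorylation was read by FRET under the vendor's protocols.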

Dual specificity tyrosine-phosphorylation-regulated kinase 3 (Homo sapiens), sequence (O43781 whole entry): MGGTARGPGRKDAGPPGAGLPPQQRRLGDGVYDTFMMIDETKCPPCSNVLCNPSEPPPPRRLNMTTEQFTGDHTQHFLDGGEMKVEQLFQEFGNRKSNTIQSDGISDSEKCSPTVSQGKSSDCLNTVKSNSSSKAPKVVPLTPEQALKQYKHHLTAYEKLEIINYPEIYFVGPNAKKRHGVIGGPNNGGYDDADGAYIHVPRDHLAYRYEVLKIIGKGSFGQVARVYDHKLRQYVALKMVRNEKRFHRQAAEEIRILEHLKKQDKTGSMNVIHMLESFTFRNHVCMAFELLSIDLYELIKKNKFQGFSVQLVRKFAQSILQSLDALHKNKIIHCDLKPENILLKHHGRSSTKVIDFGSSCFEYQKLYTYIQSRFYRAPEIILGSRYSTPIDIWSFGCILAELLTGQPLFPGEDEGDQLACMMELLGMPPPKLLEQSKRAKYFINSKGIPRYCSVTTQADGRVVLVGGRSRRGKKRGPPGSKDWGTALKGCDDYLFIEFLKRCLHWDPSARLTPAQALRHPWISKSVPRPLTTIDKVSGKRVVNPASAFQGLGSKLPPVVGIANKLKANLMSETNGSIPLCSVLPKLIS

inhibition [1]: 0.3%
inhibition [2]: 13.5%
Vd [3]: 4.4 L/kg
inhibition [4]: 51.8%
inhibition [5]: Active
AUC(0-t) at 6 h [6]: 15.8 µM·h
inhibition [7]: 29.6%
half-life [8]: 1.7 h
inhibition [9]: 23.8%
inhibition [10]: 1%
inhibition [11]: 7.1%
inhibition [12]: Active
inhibition [13]: 1.8%
inhibition [14]: inactive
EC50 [15]: 2.15 µM
inhibition [16]: 15.6%
inhibition [17]: Active
Papp A→B at 5 µM (human MDR1): 88 nm/s
IC50 [18]: > 10 µM
SMILES: N#Cc1ccnc(Nc2cc(C3CCN(C4COC4)CC3)n(C3CCCC3)n2)c1
